Data set [1] concerns the target T1, 17-beta-hydroxysteroid dehydrogenase type 3 (Homo sapiens) (UniProt P37058).
T1 sequence (whole entry): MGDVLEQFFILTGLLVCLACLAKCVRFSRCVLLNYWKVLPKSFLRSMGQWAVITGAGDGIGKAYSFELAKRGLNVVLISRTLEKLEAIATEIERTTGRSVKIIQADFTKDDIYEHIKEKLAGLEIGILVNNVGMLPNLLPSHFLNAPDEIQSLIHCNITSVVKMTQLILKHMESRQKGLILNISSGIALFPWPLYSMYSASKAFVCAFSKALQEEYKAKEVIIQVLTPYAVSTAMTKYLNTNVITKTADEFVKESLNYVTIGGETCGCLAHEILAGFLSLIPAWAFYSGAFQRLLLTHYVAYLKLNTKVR
The experiment in a line: Inhibition of 17beta-HSD3 (unknown origin) expressed in human LNCAP cells assessed as reduction in [14C]-testosterone formation from [14C]-4-androstene-3,17-dione at 0.1 uM measured after 1 hr relative to control. The data set is classed as cell-based. In a few lines:
(§1)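 LNCaP cells stably transfected with 17β-HSD3 were plated at 10,000 per well in hygromycin-free medium and grown 2 days. They were then given 15 nM [14C]-4-androstenedione plus inhibitor at 0.1, 0.5 or 1.0 µM (0.05% DMSO final) for 1 h. Steroids were ether-extracted, separated by TLC and quantified by radioimaging. Results are % inhibition of conversion to T.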

Data set [2] addresses T1, 17-beta-hydroxysteroid dehydrogenase type 3 (Homo sapiens). Kind of data set: Inhibition of 17beta-HSD3 (unknown origin) expressed in human LNCAP cells assessed as reduction in [14C]-testosterone formation from [14C]-4-androstene-3,17-dione at 0.5 uM measured after 1 hr relative to control. The format is cell-based. In a few lines:
as §1

For data set [3] the target is unchanged. The experiment in a line: Inhibition of 17beta-HSD3 (unknown origin) expressed in human LNCAP cells assessed as reduction in [14C]-testosterone formation from [14C]-4-androstene-3,17-dione at 1 uM measured after 1 hr relative to control. The data set is classed as cell-based. The essentials:
as §1

For data set [4], the target named is T2, 17-beta-hydroxysteroid dehydrogenase type 3 (Homo sapiens, UniProt P37058).
T2 sequence (P37058 whole entry): T1 sequence (whole entry)
Kind of data set: Inhibition of 17beta-HSD3 (unknown origin) expressed in human LNCAP cells assessed as reduction in [14C]-testosterone formation from [14C]-4-androstene-3,17-dione measured after 1 hr. The data set is classed as cell-based. In a few lines:
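Transfected LNCaP[17β-HSD3] cells were incubated 1 h with 15 nM [14C]-4-androstenedione and inhibitor at seven concentrations (0.001–5.0 µM; 0.05% DMSO). [14C]-T formation was measured by TLC and radioimaging. IC50 was obtained by curve fitting, averaging two independent experiments in triplicate.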

Data set [5] relates to LAPC4. The experiment in a line: Androgenic activity in human LAPC4 cells expressing androgen receptor assessed as effect on cell proliferation at 0.1 uM supplemented with fresh medium containing compounds every 3 days for 7 days by MTS assay (reference value: 100%). The data set is classed as ADME, cell-based. The conditions noted are these: lapc4, 168 h. In a few lines:
(§2)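 Androgen-dependent LAPC-4 cells were seeded at 5,000 per well in IMDM with 5% dextran-coated charcoal-treated FBS and pre-incubated 24 h at 37 °C, 5% CO2. Compounds were added from DMSO stock at 0.1, 0.5 and 1.0 µM, with 0.05% DMSO in controls. Incubation lasted 7 days, with a medium change at day 3. Growth was read by MTS (4 h, 490 nm) as % of untreated control (100%), in triplicate.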

Data set [6] relates to LAPC4. Kind of data set: Androgenic activity in human LAPC4 cells expressing androgen receptor assessed as effect on cell proliferation at 0.5 uM supplemented with fresh medium containing compounds every 3 days for 7 days by MTS assay (reference value: 100%). The data set is classed as ADME, cell-based. The settings on record: lapc4, 168 h. The essentials:
as §2
(Tetrazolium dyes change colour on reduction, which living cells bring about.)

The subject of data set [7] is LAPC4. The experiment in a line: Androgenic activity in human LAPC4 cells expressing androgen receptor assessed as effect on cell proliferation at 1 uM supplemented with fresh medium containing compounds every 3 days for 7 days by MTS assay (reference value: 100%). The data set is classed as ADME, cell-based. The settings on record: lapc4, 168 h. In a few lines: as §2

Take `CC1CN(S(=O)(=O)c2ccccc2C(F)(F)F)C(C)CN1C[C@@]1(O)CC[C@@]2(C)[C@@H](CC[C@@H]3[C@@H]2CC[C@]2(C)[C@@H](O)CC[C@@H]32)C1` (stereo partly specified): the inhibition stood at 38% in data set [1], 78% in data set [2] and 94% in data set [3]. For the same molecule, the IC50 in data set [4] was 0.19 µM. The Activity in data set [5] turned out to be 116.4%; in data set [6], 88.1%; in data set [7], 31.3%.
Turning to `CC1CN(S(=O)(=O)c2ccccc2C(F)(F)F)C(C)CN1CC(O)c1ccc2c(c1)CC[C@@H]1[C@@H]2CC[C@]2(C)C(=O)CC[C@@H]12` (single isomer, unassigned; diastereomer A) [listing 1 of 2 here], the IC50 in data set [4] turned out to be 0.14 µM. For the same molecule, the Activity stood at 115% in data set [5], 94.9% in data set [6] and 81.9% in data set [7].
`CO[C@H]1CC[C@H]2[C@@H]3CC[C@H]4C[C@@](O)(CN5CC(C)N(S(=O)(=O)c6ccccc6C(F)(F)F)CC5C)CC[C@]4(C)[C@H]3CC[C@]12C` (stereo partly specified): the inhibition was 10% in data set [1], 18% in data set [2] and 30% in data set [3].
In the case of `CC1CN(S(=O)(=O)c2ccccc2C(F)(F)F)C(C)CN1C[C@@]1(O)CC[C@@]2(C)[C@@H](CC[C@@H]3[C@@H]2CC[C@]2(C)C(=O)[C@H](O)C[C@@H]32)C1` (stereo partly specified), the inhibition in data set [1] was 0%; in data set [2], 60%; in data set [3], 80%. Also, the Activity was 114% in data set [5], 83.1% in data set [6] and 69.3% in data set [7].
For `CC1CN(S(=O)(=O)c2ccccc2C(F)(F)F)C(C)CN1C[C@@]1(O)CC[C@@]2(C)[C@@H](CC[C@@H]3[C@@H]2CC[C@@]2(C)[C@H]3CC[C@@]23CO3)C1` (stereo partly specified), the inhibition in data set [1] was determined as 5%; in data set [2] it was 10%; in data set [3], 20%. The Activity in data set [5] is on record as 92.6%; in data set [6], 61.2%; in data set [7] it was 49.3%.
`CC1CN(S(=O)(=O)c2ccccc2C(F)(F)F)C(C)CN1CC(F)c1ccc2c(c1)CC[C@@H]1[C@@H]2CC[C@]2(C)C(=O)CC[C@@H]12` (mixture of isomers): the inhibition was determined as 30% in data set [1], 80% in data set [2] and 90% in data set [3]. In data set [4], the IC50 turned out to be 0.25 µM.
Take `CC1CN(S(=O)(=O)c2ccccc2C(F)(F)F)C(C)CN1C[C@@]1(O)CC[C@@]2(C)[C@@H](CC[C@@H]3[C@@H]2CC[C@]2(C)[C@@H](O)[C@H](F)C[C@@H]32)C1` (stereo partly specified): the values for the inhibition in data set [1], in data set [2] and in data set [3] were 12%, 58% and 70%, respectively. For the same molecule, the Activity in data set [5] amounted to 153.6%; in data set [6] it was 149.7%; in data set [7], 142.4%.
As for `CC1CN(S(=O)(=O)c2ccccc2C(F)(F)F)C(C)CN1C[C@@]1(O)CC[C@@]2(C)[C@@H](CC[C@@H]3[C@@H]2CC[C@]2(C)[C@@H](O)[C@H](O)C[C@@H]32)C1` (stereo partly specified), the inhibition in data set [1] was 20%; in data set [2], 48%; in data set [3], 55%. Also, the Activity is recorded as 90.8% in data set [5], 54.1% in data set [6] and 43.8% in data set [7].
For the molecule `C#C[C@]1(O)CC[C@H]2[C@@H]3CC[C@H]4C[C@@](O)(CN5CC(C)N(S(=O)(=O)c6ccccc6C(F)(F)F)CC5C)CC[C@]4(C)[C@H]3CC[C@@]21C` (stereo partly specified), the inhibition in data set [1] worked out at 5%; in data set [2] it was 30%; in data set [3] it was 40%. Also, the Activity in data set [5] is on record as 130.9%; in data set [6], 95.8%; in data set [7] it was 81.2%.
Regarding `CC1CN(S(=O)(=O)c2ccccc2C(F)(F)F)C(C)CN1CC(O)c1ccc2c(c1)CC[C@@H]1[C@@H]2CC[C@]2(C)C(=O)CC[C@@H]12` (single isomer, unassigned; diastereomer A) [listing 2 of 2 here], the inhibition was 50% in data set [1], 95% in data set [2] and 98% in data set [3].

By inhibition is commonly meant the drop in the measured response relative to a control, in per cent. As usually defined, the IC50 is the concentration that inhibits the measured activity by half.
